# Measurements gathered from unrelated publications.
# Protocols differ between the studies behind these lines.
# Organism: Salmonella enterica
# Read-out: microbial growth
Structure (SMILES),test,system,conditions,MIC
O=C(Nc1ccc2c(c1)OC(F)(F)O2)Nc1ccc(Cl)c(C(F)(F)F)c1,,TYPHIMURIUM,,> 100 µM
O=C(O)c1cn(C2CC2)c2cc(N3CCNCC3)c(F)cc2c1=O,,,"20 h, pH 7.2",0.0156 µg/mL
NC[C@H]1O[C@H](O[C@H]2[C@H](O)[C@@H](O[C@H]3O[C@H](CO)[C@@H](O)[C@H](N)[C@H]3O)[C@H](N)C[C@@H]2N)[C@H](N)C[C@@H]1O,,ATCC14028,,150 µg/mL
COc1cc(Cc2cnc(N)nc2N)cc(OC)c1OC,,,"20 h, pH 7.2",0.25 µg/mL
C/C(=N\NC(=N)N)c1ccc(Oc2ccc(/C(C)=N/NC(=N)N)cc2)cc1.Cl.Cl,,ATCC14028,,54.9 µg/mL
CC1(C)S[C@@H]2[C@H](NC(=O)[C@H](N)c3ccccc3)C(=O)N2[C@H]1C(=O)O,broth dilution,,,8 µg/mL
C[C@@H](O)[C@H]1C(=O)N2C(C(=O)O)=C(S[C@@H]3CN[C@H](C(=O)N(C)C)C3)[C@H](C)[C@H]12,broth dilution,CHOLERAESUIS,clinical isolate,≤ 0.5 µg/mL
Cc1cc(NS(=O)(=O)c2ccc(N)cc2)no1,,,"20 h, pH 7",64 µg/mL
CN(C)[C@@H]1C(O)=C(C(N)=O)C(=O)[C@@]2(O)C(O)=C3C(=O)c4c(O)cccc4[C@@](C)(O)[C@H]3C[C@@H]12,,ATCC14028 TYPHIMURIUM,,8 µg/mL
Cl.N=C(N)N/N=C/c1ccc(-c2ccc(/C=N/Nc3ccccc3Cl)cc2)cc1,,ATCC14028,,> 215 µg/mL
CNC(=O)c1cc(Oc2ccc(NC(=O)Nc3ccc(Cl)c(C(F)(F)F)c3)cc2)ccn1,,TYPHIMURIUM,,> 100 µM
